Legend:
[1] = target: Ribosomal protein S6 kinase alpha-5 (Homo sapiens) (UniProt O75582); assay: Inhibition of MSK1 (unknown origin) at 1 uM relative to control
How it was run: (§1)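 Single-concentration screen of each compound against a 59-protein-kinase panel, run at 10 µM or 1 µM. Activity relative to control is shown as a heat map across the panel.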

[2] = target: Insulin-like growth factor 1 receptor (Homo sapiens) (UniProt P08069); assay: Inhibition of IGF1R (unknown origin) at 1 uM relative to control
Chain of Insulin-like growth factor 1 receptor (Homo sapiens) (P08069 31-736 limits assumed): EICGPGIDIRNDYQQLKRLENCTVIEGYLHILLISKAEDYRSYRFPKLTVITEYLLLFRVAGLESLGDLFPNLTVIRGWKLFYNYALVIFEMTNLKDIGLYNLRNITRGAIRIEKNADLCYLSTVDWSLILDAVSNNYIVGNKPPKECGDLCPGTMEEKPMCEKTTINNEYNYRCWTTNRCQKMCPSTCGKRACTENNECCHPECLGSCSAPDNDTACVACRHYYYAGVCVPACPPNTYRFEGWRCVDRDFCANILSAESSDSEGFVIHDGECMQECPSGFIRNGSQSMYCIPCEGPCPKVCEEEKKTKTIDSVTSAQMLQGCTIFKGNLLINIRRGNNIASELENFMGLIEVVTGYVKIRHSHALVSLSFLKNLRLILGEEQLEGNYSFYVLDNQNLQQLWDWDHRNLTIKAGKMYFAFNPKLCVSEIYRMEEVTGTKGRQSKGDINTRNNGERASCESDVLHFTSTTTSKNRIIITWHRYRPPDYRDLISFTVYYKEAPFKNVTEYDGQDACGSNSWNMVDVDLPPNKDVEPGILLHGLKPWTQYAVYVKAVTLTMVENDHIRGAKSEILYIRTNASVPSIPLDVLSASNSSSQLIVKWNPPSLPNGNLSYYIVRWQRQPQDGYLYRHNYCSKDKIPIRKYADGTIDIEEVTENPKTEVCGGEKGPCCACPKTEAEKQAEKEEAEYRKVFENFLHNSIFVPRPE
Chain of Insulin-like growth factor 1 receptor (Homo sapiens) (P08069 741-1367 limits assumed): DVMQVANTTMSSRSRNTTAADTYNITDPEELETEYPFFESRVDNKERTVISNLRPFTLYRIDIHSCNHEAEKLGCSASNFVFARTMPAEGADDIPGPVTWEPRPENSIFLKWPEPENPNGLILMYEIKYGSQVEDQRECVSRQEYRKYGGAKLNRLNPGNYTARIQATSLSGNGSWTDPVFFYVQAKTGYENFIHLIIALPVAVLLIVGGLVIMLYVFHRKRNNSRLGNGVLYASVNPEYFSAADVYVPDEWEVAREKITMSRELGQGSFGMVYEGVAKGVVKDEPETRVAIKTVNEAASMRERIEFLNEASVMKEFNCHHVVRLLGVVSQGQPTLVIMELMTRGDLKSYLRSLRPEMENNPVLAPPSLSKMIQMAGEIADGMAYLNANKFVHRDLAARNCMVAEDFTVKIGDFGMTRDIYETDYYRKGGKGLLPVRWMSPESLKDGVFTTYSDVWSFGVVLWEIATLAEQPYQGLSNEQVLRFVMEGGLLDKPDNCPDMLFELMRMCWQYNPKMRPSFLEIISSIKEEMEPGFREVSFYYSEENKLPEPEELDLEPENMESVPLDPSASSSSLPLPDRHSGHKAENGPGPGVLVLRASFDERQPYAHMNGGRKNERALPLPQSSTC
How it was run: (§2)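 Single-point screen of each compound against a panel of 59 protein kinases, at 1 or 10 μM. The panel data are also summarised as a rescaled geometric mean selectivity score.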

[3] = target: Insulin receptor-related protein (Homo sapiens) (UniProt P14616); assay: Inhibition of IRR (unknown origin) at 1 uM relative to control; how it was run: as §2
Chain of Insulin receptor-related protein (Homo sapiens) (P14616 27-742 limits assumed): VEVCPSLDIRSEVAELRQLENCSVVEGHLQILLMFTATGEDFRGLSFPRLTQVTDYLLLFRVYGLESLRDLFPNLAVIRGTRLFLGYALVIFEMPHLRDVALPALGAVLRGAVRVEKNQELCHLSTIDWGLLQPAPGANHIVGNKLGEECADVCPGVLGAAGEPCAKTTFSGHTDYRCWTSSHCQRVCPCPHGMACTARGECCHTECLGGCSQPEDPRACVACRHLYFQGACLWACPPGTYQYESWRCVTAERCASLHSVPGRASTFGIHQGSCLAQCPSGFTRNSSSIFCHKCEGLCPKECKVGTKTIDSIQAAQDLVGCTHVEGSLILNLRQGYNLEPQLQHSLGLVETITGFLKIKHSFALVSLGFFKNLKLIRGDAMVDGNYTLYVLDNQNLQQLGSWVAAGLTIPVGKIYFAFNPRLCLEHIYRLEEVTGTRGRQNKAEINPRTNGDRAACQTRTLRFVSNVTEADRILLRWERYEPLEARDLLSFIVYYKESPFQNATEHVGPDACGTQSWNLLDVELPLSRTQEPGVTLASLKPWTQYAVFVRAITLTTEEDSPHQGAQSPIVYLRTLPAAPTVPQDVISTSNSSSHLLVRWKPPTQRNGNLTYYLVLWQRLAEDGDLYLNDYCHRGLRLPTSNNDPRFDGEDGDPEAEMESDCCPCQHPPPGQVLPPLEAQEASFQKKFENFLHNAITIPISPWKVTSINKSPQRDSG
Chain of Insulin receptor-related protein (Homo sapiens) (P14616 747-1297 limits assumed): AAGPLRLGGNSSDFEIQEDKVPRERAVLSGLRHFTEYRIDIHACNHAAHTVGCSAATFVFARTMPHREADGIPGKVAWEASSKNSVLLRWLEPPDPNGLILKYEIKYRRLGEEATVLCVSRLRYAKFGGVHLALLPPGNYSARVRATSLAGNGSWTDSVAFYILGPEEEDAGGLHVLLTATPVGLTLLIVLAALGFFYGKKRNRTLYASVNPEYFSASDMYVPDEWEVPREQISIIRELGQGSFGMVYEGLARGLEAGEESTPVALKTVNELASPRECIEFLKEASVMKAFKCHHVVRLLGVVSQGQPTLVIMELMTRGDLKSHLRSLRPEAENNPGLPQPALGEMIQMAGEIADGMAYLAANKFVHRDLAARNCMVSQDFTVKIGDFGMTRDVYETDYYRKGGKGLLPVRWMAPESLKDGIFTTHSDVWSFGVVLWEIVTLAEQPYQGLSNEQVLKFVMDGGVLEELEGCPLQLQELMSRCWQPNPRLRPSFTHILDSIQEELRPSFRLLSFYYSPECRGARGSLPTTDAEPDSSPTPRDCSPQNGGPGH

[4] = target: T1, Serine/threonine-protein kinase Sgk1 (Homo sapiens) (UniProt O00141); assay: Inhibition of SGK1 (unknown origin) at 1 uM relative to control
T1 sequence (whole entry): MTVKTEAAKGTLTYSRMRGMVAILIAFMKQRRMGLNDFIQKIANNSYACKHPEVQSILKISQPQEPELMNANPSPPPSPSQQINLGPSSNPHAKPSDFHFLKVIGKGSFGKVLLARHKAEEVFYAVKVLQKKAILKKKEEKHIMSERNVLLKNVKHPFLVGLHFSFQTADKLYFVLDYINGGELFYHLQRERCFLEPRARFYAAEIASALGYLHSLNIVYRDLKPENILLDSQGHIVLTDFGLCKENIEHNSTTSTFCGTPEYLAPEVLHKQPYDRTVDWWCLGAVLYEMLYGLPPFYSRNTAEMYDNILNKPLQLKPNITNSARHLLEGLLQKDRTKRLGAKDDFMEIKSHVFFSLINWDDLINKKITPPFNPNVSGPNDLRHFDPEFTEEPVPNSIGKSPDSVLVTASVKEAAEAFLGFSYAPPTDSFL
How it was run: (§3)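 Single-concentration screen across a panel of 59 protein kinases, with each compound tested at one fixed concentration. The read-out is residual kinase activity relative to control. Panel results are also condensed into a rescaled geometric mean (RGM) selectivity score.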

[5] = target: CDK2/Cyclin A2 (Homo sapiens) (UniProt P24941+P20248); assay: Inhibition of CDK2/cyclinA (unknown origin) at 1 uM relative to control; format: protein-complex assay; how it was run: as §2
[6] = target: Ribosomal protein S6 kinase alpha-3 (Homo sapiens) (UniProt P51812); assay: Inhibition of RSK2 (unknown origin) at 1 uM relative to control; how it was run: as §3
Chain of Ribosomal protein S6 kinase alpha-3 (Homo sapiens) (P51812 whole entry): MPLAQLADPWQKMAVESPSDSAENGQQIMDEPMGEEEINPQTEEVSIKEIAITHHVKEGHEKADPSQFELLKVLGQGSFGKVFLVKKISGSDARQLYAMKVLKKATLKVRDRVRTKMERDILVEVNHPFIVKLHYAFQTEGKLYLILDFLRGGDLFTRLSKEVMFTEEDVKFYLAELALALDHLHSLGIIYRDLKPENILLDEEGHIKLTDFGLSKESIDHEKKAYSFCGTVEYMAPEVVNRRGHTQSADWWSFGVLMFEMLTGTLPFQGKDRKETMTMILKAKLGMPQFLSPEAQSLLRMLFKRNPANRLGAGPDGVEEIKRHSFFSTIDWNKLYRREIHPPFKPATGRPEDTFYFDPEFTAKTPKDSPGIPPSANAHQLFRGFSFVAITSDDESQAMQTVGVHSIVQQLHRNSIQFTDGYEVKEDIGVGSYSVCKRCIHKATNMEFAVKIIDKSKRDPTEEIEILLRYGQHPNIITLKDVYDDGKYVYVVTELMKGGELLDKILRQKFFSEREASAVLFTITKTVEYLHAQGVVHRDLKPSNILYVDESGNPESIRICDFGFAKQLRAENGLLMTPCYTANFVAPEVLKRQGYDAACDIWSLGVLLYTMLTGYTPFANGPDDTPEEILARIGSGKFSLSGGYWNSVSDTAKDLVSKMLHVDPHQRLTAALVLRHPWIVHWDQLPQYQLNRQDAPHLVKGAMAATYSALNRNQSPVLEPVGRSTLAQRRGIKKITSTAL

[7] = target: Proto-oncogene tyrosine-protein kinase Src (Homo sapiens) (UniProt P12931); assay: Inhibition of Src (unknown origin) at 1 uM relative to control; how it was run: as §3
[8] = target: Mitogen-activated protein kinase 3 (Homo sapiens) (UniProt P27361); assay: Inhibition of ERK1 (unknown origin) at 1 uM relative to control; how it was run: as §2
[9] = target: Mitogen-activated protein kinase 14 (Homo sapiens) (UniProt Q16539); assay: Inhibition of p38a MAPK (unknown origin) at 1 uM relative to control; how it was run: as §3
[10] = target: T2, Serine/threonine-protein kinase BRSK2 (Homo sapiens) (UniProt Q8IWQ3); assay: Inhibition of BRSK2 (unknown origin) at 1 uM relative to control; how it was run: as §2
T2 sequence (whole entry): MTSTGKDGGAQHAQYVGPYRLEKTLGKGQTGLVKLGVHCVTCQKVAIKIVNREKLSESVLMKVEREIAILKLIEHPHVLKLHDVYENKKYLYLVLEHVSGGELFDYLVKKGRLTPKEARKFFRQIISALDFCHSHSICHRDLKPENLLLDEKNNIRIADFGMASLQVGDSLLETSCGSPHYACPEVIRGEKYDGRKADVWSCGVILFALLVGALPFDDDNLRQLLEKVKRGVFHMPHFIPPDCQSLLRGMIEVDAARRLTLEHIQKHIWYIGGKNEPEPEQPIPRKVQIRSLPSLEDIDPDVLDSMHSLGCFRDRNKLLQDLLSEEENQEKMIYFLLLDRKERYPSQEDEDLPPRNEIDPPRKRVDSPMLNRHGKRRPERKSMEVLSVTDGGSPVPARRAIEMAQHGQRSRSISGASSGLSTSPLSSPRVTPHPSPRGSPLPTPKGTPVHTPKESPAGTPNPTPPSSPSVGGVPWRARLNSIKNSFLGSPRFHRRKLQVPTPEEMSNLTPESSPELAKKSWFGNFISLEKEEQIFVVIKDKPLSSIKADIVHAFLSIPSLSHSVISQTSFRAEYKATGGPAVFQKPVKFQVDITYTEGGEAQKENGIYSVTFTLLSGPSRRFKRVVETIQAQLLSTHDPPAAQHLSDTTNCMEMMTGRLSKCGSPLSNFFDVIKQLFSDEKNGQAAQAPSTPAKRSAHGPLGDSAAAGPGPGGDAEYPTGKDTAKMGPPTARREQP

[11] = target: Calcium/calmodulin-dependent protein kinase kinase 2 (Homo sapiens) (UniProt Q96RR4); assay: Inhibition of CAMKKb (unknown origin) at 1 uM relative to control; how it was run: as §2
Chain of Calcium/calmodulin-dependent protein kinase kinase 2 (Homo sapiens) (Q96RR4 2-588 limits assumed): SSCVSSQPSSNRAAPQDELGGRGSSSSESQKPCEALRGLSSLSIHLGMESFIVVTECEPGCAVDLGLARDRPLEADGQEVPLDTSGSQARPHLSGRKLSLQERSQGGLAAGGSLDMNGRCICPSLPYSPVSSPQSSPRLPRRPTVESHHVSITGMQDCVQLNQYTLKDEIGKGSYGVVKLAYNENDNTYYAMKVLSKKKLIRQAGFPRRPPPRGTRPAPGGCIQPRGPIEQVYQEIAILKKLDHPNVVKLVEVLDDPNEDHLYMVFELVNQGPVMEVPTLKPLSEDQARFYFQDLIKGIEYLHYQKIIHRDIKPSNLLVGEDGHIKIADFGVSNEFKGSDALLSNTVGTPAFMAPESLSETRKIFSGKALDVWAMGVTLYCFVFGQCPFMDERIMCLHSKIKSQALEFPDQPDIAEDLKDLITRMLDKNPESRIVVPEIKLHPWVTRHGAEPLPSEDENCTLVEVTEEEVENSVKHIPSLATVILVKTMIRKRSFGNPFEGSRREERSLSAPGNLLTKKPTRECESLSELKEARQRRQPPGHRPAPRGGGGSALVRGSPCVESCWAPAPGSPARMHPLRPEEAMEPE

[12] = target: T3, Serine/threonine-protein kinase 3 (Homo sapiens) (UniProt Q13188); assay: Inhibition of MST2 (unknown origin) at 1 uM relative to control; how it was run: as §1
T3 sequence (whole entry): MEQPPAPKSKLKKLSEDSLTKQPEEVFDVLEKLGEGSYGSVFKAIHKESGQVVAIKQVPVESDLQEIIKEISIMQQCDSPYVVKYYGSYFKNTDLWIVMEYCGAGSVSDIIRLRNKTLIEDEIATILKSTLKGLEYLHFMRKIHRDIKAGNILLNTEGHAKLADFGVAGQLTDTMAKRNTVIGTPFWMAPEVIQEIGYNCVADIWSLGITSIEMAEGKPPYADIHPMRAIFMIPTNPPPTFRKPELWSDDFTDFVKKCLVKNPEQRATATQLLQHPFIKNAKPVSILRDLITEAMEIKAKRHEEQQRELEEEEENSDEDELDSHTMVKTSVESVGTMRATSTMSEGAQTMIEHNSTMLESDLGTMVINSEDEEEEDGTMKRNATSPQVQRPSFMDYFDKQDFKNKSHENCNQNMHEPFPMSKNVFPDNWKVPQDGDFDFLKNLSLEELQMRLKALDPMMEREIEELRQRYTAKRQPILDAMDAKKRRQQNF

Chain of Ribosomal protein S6 kinase alpha-5 (Homo sapiens) (O75582 whole entry, looked up): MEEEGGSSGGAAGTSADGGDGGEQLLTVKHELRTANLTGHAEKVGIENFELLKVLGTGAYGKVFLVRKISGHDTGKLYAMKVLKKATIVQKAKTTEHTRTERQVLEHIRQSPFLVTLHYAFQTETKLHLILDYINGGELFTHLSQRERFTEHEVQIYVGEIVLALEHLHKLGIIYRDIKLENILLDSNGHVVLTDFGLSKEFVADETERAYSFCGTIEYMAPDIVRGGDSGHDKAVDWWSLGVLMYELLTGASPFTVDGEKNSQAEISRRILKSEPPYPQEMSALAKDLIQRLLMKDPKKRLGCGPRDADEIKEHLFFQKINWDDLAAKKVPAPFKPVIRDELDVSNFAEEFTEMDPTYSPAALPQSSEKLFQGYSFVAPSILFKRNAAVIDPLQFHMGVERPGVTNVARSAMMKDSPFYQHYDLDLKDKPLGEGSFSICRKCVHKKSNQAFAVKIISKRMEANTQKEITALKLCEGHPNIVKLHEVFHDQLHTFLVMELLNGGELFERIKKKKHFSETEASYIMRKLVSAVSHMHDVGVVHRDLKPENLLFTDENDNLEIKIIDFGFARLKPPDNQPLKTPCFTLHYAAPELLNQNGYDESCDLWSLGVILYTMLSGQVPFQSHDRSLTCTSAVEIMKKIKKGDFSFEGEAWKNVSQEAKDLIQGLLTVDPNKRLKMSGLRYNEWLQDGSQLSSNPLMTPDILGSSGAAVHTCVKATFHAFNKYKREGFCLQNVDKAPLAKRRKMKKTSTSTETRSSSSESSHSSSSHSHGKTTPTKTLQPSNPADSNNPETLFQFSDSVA

| SMILES | inhibition [1] [%] | inhibition [2] [%] | inhibition [3] [%] | inhibition [4] [%] | inhibition [5] [%] | inhibition [6] [%] | inhibition [7] [%] | inhibition [8] [%] | inhibition [9] [%] | inhibition [10] [%] | inhibition [11] [%] | inhibition [12] [%] |
| --- | --- | --- | --- | --- | --- | --- | --- | --- | --- | --- | --- | --- |
| c1cc(-c2n[nH]c3ccnc(OC4CCOCC4)c23)cc(N2CCOCC2)n1 | 0 | 11 | 3 | 0 | 23 | 0 | 0 | 37 | 0 | 0 | 0 | 7 |
| CC(C)n1cc(-c2n[nH]c3ccnc(OC4CCOCC4)c23)cn1 | 18 | 40 | 45 | 12 | 66 | 58 | 0 | 28 | 0 | 19 | 1 | 40 |

Source: ChEMBL document CHEMBL4330096, “Discovery of potent and selective 5-azaindazole inhibitors of leucine-rich repeat kinase 2 (LRRK2) - Part 1” (Bioorg Med Chem Lett, 2019)
